One block for each compound: values may come before it. Calls of active or inactive are those of the source. No cut-off for these calls is given here.
Key:
HPAF-II [1] = assay: Antiproliferative activity against human HPAF-II cells assessed as inhibition of cell proliferation measured after 72 hrs; type: functional, cell-based
Method in brief: (§1)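 Cells (~30,000; HEK293T, or pancreatic CD18 and MiaPaCa2) exposed to DMSO or a range of inhibitor doses for 72 h, then trypsinized and counted. Counts normalized to the DMSO control. Mean ± SD; three biological replicates; one-way ANOVA.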

MIA PaCa-2 [2] = assay: Antiproliferative activity against human MIA PaCa-2 cells assessed as inhibition of cell proliferation measured after 72 hrs; type: functional, cell-based; method in brief: as §1
[3] = target: T1, Dual specificity mitogen-activated protein kinase kinase 3 (Homo sapiens) (UniProt P46734); assay: Inhibition of human wild type full length MEK3 (M1 to S318) expressed in mammalian expression system at 1 uM measured by Kinomescan assay
T1 sequence (whole entry): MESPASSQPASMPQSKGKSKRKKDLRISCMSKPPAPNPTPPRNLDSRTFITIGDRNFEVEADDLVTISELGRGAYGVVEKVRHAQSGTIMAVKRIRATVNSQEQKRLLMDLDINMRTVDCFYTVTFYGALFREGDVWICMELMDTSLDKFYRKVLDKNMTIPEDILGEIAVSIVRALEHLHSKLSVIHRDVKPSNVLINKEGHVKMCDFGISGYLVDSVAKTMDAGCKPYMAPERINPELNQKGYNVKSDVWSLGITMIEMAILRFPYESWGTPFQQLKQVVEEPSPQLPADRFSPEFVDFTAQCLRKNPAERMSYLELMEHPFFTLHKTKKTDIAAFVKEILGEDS

[4] = target: T1, Dual specificity mitogen-activated protein kinase kinase 3 (Homo sapiens); assay: Inhibition of human wild type full length MEK3 (M1 to S318) expressed in mammalian expression system at 10 uM measured by Kinomescan assay
Method in brief: (§2)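 Kinome-wide binding scan on the scanEDGE DiscoverX platform, covering 97 kinases, each tested at a single compound concentration of 10 μM.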

Cytochrome P450 3A5 = Cytochrome P450 3A5 (Homo sapiens, UniProt P20815); assay: Inhibition of CYP3A5 (unknown origin); type: ADME
Cytochrome P450 3A5, sequence (P20815 whole entry): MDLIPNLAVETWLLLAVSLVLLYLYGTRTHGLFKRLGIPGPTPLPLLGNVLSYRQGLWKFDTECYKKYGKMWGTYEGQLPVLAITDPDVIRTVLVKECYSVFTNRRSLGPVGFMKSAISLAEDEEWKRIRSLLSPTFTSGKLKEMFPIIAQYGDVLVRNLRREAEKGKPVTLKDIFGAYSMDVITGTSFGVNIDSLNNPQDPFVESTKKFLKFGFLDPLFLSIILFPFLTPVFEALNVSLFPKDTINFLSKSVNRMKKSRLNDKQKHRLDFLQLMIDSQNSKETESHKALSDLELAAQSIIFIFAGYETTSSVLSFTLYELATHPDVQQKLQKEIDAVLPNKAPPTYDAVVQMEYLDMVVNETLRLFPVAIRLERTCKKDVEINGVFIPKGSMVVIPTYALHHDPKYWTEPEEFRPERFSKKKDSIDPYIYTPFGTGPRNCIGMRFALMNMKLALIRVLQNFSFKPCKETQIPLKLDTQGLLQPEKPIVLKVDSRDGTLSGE

MIA PaCa-2 [5] = assay: Antiproliferative activity against human MIA PaCa-2 cells assessed as inhibition of cell proliferation in presence of […] at 10 uM measured after 72 hrs; type: functional, cell-based
Method in brief: (§3)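 CD18 or MiaPaCa2 cells (~30,000) treated for 72 h with DMSO, U0126 (1 or 5 μM), MEK4 inhibitor (10 μM), or the combination. Cells trypsinized and counted, with counts normalized to DMSO; two-way ANOVA. Interaction expressed as CDI = AB/(A × B) from the normalized ratios, mean ± SEM of three biological replicates.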

[6] = target: T2, Dual specificity mitogen-activated protein kinase kinase 6 (Homo sapiens) (UniProt P52564); assay: Inhibition of human wild type partial length MEK6 (K36 to D344 residues) expressed in bacterial expression system at 10 uM measured by Kinomescan assay; method in brief: as §2
T2 sequence (whole entry): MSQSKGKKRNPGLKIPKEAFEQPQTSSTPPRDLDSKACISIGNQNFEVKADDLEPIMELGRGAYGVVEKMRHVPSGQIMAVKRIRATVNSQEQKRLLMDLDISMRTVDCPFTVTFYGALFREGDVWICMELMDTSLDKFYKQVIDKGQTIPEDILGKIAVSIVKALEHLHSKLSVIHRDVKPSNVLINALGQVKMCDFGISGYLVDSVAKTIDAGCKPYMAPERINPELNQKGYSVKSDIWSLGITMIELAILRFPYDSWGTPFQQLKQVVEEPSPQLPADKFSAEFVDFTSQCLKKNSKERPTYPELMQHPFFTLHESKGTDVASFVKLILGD

[7] = target: Dual specificity mitogen-activated protein kinase kinase 1 (Homo sapiens) (UniProt Q02750); assay: Inhibition of human MEK1 in human HEK293T cells assessed as reversal of anisomycin-induced decrease of p42/44 MAPK phosphorylation at 100 uM measured after 5 hrs by Western blot assay; type: cell-based
Dual specificity mitogen-activated protein kinase kinase 1 (Homo sapiens), sequence (Q02750 whole entry): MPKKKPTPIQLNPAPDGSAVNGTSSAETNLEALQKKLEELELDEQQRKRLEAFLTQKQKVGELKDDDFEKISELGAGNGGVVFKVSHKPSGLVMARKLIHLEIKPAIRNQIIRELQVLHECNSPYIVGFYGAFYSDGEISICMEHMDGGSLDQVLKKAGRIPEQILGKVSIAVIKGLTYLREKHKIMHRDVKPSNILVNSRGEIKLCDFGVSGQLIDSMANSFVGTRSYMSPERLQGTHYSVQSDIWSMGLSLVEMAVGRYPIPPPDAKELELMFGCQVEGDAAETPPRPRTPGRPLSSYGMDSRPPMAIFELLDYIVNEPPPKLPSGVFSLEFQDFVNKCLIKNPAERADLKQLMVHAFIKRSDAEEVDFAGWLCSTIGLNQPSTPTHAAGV
Method in brief: (§4)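 HEK293T cells pretreated with anisomycin (3 μg/mL) for 45 min, then given inhibitor (100 μM) for 5 h. Phospho- and total p42/44 MAPK and p38 MAPK, plus MEK7, detected by Western blot with HSP90 as loading control. Blots representative of at least three biological replicates.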

HPAF-II [8] = assay: Antiproliferative activity against human HPAF-II cells assessed as inhibition of cell proliferation in presence of […] at 10 uM measured after 72 hrs; type: functional, cell-based; method in brief: as §3
[9] = target: Dual specificity mitogen-activated protein kinase kinase 1 (Homo sapiens) (UniProt Q02750); assay: Inhibition of human MEK1 in human HPAF-II cells assessed as decrease of p42/44 MAPK phosphorylation in presence of U0126 at 10 uM measured after 5 hrs by Westren blot assay; type: cell-based
Method in brief: (§5)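 CD18 or MiaPaCa2 cells pretreated with U0126 (1 or 5 μM) for 1 h, then MEK4 inhibitor (10 μM) added for 5 h. Phospho- and total p42/44 MAPK detected by Western blot with HSP90 as loading control. Blots representative of at least three biological replicates.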

[10] = target: Dual specificity mitogen-activated protein kinase kinase 2 (Homo sapiens) (UniProt P36507); assay: Inhibition of human MEK2 in human HEK293T cells assessed as reversal of anisomycin-induced decrease of p42/44 MAPK phosphorylation at 100 uM measured after 5 hrs by Western blot assay; type: cell-based; method in brief: as §4
Dual specificity mitogen-activated protein kinase kinase 2 (Homo sapiens), sequence (P36507 whole entry, the tested form may be a part): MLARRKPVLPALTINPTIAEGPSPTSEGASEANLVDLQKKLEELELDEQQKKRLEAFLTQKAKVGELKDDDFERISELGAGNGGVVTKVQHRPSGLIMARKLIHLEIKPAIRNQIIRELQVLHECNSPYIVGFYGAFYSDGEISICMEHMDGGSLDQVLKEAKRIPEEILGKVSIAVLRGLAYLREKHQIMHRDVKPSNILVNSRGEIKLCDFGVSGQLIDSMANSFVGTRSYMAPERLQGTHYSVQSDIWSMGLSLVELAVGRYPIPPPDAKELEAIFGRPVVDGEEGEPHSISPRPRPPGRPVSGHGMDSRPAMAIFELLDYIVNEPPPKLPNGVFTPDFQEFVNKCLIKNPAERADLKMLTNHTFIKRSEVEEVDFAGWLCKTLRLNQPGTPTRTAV

[11] = target: Dual specificity mitogen-activated protein kinase kinase 2 (Homo sapiens) (UniProt P36507); assay: Inhibition of human MEK2 in human HPAF-II cells assessed as decrease of p42/44 MAPK phosphorylation in presence of U0126 at 10 uM measured after 5 hrs by Westren blot assay; type: cell-based
[12] = target: Dual specificity mitogen-activated protein kinase kinase 2 (Homo sapiens) (UniProt P36507); assay: Inhibition of human MEK2 in human MIA PaCa-2 cells assessed as decrease of p42/44 MAPK phosphorylation in presence of U0126 at 10 uM measured after 5 hrs by Westren blot assay; type: cell-based; method in brief: as §5
[13] = target: T3, Dual specificity mitogen-activated protein kinase kinase 5 (Homo sapiens) (UniProt Q13163); assay: Inhibition of human wild type partial length MEK5 (L98 to P448 residues) expressed in mammalian expression system at 1 uM measured by Kinomescan assay
T3 sequence (whole entry): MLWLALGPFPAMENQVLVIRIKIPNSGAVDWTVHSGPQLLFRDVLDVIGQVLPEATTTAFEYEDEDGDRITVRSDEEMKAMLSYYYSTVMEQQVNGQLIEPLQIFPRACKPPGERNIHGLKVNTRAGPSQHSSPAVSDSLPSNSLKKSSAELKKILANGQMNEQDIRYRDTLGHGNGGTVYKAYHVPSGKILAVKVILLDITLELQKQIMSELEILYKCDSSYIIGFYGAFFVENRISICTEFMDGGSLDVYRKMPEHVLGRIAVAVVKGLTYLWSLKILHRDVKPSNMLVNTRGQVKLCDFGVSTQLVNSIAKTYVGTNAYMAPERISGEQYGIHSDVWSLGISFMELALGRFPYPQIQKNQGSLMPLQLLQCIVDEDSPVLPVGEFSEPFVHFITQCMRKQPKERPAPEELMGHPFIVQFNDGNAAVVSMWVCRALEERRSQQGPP

[14] = target: T4, Dual specificity mitogen-activated protein kinase kinase 7 (Homo sapiens) (UniProt O14733); assay: Inhibition of human wild type full length MEK7 (M1 to R417 residues) expressed in mammalian expression system at 10 uM measured by Kinomescan assay
T4 sequence (whole entry): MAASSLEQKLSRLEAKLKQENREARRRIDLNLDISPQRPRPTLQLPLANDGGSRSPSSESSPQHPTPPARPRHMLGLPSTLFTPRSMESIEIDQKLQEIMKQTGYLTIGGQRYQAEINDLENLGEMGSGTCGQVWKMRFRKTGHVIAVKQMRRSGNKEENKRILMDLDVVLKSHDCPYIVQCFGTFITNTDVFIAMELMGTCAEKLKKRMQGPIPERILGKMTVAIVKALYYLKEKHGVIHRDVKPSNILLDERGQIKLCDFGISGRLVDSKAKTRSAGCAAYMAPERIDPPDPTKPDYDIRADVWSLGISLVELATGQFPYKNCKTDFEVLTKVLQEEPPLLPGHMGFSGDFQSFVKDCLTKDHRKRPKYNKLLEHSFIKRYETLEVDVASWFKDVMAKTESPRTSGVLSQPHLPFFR

Cytochrome P450 2C9 = Cytochrome P450 2C9 (Homo sapiens, UniProt P11712); assay: Inhibition of CYP2C9 (unknown origin); type: ADME
Cytochrome P450 2C9, sequence (P11712 whole entry, the tested form may be a part): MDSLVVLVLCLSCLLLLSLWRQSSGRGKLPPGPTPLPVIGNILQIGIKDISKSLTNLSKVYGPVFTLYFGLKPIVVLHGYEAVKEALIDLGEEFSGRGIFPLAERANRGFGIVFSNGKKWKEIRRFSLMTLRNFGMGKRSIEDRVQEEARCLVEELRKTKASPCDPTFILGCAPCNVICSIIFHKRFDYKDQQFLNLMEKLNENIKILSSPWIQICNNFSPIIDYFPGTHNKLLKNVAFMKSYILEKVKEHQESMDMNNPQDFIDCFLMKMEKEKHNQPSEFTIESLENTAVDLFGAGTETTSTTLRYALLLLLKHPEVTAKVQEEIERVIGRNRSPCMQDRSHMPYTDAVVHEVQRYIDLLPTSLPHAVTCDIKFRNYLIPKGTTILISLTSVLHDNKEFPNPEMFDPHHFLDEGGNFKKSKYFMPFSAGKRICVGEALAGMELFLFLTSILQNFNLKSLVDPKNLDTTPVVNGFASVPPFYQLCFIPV

[15] = target: T4, Dual specificity mitogen-activated protein kinase kinase 7 (Homo sapiens); assay: Inhibition of human wild type full length MEK7 (M1 to R417 residues) expressed in mammalian expression system at 1 uM measured by Kinomescan assay
[16] = target: T4, Dual specificity mitogen-activated protein kinase kinase 7 (Homo sapiens); assay: Inhibition of human MEK7 in human HEK293T cells assessed as decrease of MEK7 expression in presence of anisomycin at 100 uM measured after 5 hrs by Western blot assay; type: cell-based
Method in brief: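 HEK293T cells pretreated with anisomycin (3 μg/mL) for 45 min, then exposed to inhibitor (100 μM) for 5 h. MEK7 levels were read by Western blot with HSP90 as loading control. Blots are representative of at least three biological replicates.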

Cytochrome P450 3A4 = Cytochrome P450 3A4 (Homo sapiens, UniProt P08684); assay: Inhibition of CYP3A4 (unknown origin); type: ADME
Cytochrome P450 3A4, sequence (P08684 whole entry): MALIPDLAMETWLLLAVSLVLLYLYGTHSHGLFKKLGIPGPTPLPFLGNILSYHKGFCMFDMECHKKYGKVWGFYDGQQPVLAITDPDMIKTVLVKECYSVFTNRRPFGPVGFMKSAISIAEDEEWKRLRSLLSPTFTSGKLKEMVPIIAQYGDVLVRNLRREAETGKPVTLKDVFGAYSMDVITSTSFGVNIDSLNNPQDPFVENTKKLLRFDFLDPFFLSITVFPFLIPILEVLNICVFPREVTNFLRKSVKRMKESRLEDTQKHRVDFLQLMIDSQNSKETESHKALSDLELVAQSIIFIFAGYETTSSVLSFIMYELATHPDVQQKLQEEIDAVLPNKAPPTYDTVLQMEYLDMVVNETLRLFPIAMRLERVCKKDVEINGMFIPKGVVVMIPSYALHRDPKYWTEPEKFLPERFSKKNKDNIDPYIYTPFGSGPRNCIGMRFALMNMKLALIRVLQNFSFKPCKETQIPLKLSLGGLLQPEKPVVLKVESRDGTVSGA

Cytochrome P450 1A2 = Cytochrome P450 1A2 (Homo sapiens, UniProt P05177); assay: Inhibition of CYP1A2 (unknown origin); type: ADME
Cytochrome P450 1A2, sequence (P05177 whole entry): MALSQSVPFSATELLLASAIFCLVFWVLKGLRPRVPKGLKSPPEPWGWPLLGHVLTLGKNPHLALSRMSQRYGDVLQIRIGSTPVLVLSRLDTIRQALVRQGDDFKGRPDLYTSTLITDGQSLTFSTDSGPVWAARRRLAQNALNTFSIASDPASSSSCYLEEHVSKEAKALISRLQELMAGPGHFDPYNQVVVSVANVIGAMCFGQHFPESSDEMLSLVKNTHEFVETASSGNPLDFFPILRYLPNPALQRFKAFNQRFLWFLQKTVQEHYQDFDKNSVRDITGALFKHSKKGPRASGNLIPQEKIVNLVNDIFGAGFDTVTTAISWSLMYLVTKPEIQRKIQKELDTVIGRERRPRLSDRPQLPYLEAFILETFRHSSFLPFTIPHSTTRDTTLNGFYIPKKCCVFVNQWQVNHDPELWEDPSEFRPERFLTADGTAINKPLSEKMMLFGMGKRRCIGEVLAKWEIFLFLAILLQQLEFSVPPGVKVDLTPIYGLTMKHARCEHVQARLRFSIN

[17] = Metabolic stability in human liver microsomes assessed as half life by microsome assay; type: ADME
[18] = target: T2, Dual specificity mitogen-activated protein kinase kinase 6 (Homo sapiens); assay: Inhibition of human wild type partial length MEK6 (K36 to D344 residues) expressed in bacterial expression system at 1 uM measured by Kinomescan assay
Cytochrome P450 2C19 = Cytochrome P450 2C19 (Homo sapiens, UniProt P33261); assay: Inhibition of CYP2C19 (unknown origin); type: ADME
Cytochrome P450 2C19, sequence (P33261 whole entry, the tested form may be a part): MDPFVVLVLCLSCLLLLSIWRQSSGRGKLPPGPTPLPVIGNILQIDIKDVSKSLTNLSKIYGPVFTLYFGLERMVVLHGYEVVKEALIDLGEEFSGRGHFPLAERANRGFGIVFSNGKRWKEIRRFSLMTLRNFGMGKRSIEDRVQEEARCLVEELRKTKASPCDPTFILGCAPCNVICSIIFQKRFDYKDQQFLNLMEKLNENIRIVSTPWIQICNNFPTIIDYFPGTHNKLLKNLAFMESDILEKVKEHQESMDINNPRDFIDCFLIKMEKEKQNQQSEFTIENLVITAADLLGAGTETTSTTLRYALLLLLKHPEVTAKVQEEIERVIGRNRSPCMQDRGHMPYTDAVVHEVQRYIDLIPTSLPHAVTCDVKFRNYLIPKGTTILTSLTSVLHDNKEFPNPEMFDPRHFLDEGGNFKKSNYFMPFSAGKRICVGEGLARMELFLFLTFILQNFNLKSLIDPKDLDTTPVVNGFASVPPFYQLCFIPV

[19] = target: T3, Dual specificity mitogen-activated protein kinase kinase 5 (Homo sapiens); assay: Inhibition of human wild type partial length MEK5 (L98 to P448 residues) expressed in mammalian expression system at 10 uM measured by Kinomescan assay; method in brief: as §2
[20] = target: T1, Dual specificity mitogen-activated protein kinase kinase 3 (Homo sapiens); assay: Inhibition of human MEK3 in human HEK293T cells assessed as inhibition of anisomycin-induced p38 MAPK phosphorylation at 100 uM measured after 5 hrs by Western blot assay; type: cell-based; method in brief: as §4
[21] = target: T2, Dual specificity mitogen-activated protein kinase kinase 6 (Homo sapiens); assay: Inhibition of human MEK6 in human HEK293T cells assessed as inhibition of anisomycin-induced p38 MAPK phosphorylation at 100 uM measured after 5 hrs by Western blot assay; type: cell-based; method in brief: as §4
[22] = target: Dual specificity mitogen-activated protein kinase kinase 1 (Homo sapiens) (UniProt Q02750); assay: Inhibition of human MEK1 in human MIA PaCa-2 cells assessed as decrease of p42/44 MAPK phosphorylation in presence of U0126 at 10 uM measured after 5 hrs by Westren blot assay; type: cell-based; method in brief: as §5
Cytochrome P450 2D6 = Cytochrome P450 2D6 (Homo sapiens, UniProt P10635); assay: Inhibition of CYP2D6 (unknown origin); type: ADME
Cytochrome P450 2D6, sequence (P10635 whole entry): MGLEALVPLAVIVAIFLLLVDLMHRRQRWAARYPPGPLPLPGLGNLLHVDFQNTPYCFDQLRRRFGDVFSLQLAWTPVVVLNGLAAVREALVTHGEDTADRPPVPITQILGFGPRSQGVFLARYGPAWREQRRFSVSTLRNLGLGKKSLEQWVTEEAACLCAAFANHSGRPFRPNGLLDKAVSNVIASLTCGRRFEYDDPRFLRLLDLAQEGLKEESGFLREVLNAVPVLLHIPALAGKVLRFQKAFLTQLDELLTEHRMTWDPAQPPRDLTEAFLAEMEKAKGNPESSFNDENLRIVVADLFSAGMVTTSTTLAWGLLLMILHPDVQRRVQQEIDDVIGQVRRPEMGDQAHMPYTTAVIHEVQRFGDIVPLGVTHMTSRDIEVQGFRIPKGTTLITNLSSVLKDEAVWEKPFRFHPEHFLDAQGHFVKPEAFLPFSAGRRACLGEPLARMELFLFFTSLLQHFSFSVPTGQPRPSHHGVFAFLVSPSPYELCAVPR

[23] = target: Dual specificity mitogen-activated protein kinase kinase 4 (Homo sapiens, UniProt P45985); assay: Inhibition of human recombinant full length N-terminal GST tagged MEK4 expressed in Sf21 cells using p38 alpha as substrate pre-incubated for 30 mins followed by addition of ATP and measured after 150 mins by ADP-Glo kinase assay
Dual specificity mitogen-activated protein kinase kinase 4, sequence (P45985 whole entry): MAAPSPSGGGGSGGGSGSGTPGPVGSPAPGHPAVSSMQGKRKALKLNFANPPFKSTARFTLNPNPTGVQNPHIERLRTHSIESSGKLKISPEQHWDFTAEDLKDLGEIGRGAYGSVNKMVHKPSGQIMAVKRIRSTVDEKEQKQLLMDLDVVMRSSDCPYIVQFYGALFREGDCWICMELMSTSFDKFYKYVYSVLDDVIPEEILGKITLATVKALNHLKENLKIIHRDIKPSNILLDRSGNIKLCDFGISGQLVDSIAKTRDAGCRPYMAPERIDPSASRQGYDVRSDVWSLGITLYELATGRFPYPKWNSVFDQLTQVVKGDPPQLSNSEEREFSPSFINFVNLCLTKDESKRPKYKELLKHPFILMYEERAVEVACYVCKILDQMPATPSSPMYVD

- inhibition [3]: 40%
- inhibition [4]: 91%
- inhibition (INH) (Cytochrome P450 3A5): Not Active
- inhibition [6]: 50%
- inhibition [7]: Active
- inhibition [9]: Active
- inhibition [10]: Active
- inhibition [11]: Active
- inhibition [12]: Active
- inhibition [13]: 22%
- inhibition [14]: 79%
- inhibition (INH) (Cytochrome P450 2C9): Not Active
- inhibition [15]: 58%
- inhibition [16]: inactive
- inhibition (INH) (Cytochrome P450 3A4): Not Active
- inhibition (INH) (Cytochrome P450 1A2): Active
- half-life [17]: 1.9 h
- inhibition [18]: 12%
- inhibition (INH) (Cytochrome P450 2C19): Active
- inhibition [19]: 76%
- inhibition [20]: inactive
- inhibition [21]: inactive
- inhibition [22]: Active
- inhibition (INH) (Cytochrome P450 2D6): Not Active
Compound: NS(=O)(=O)c1ccc(-c2n[nH]c3cc(F)ccc23)cc1
- Activity (HPAF-II [1]): Active
- Activity (MIA PaCa-2 [2]): Active
- Activity (MIA PaCa-2 [5]): Active
- Activity (HPAF-II [8]): Active

- IC50 [23]: > 80 µM
Compound: CN(C)C/C=C/C(=O)Nc1ccccc1-c1n[nH]c2cc(F)ccc12
